Active and inactive are the calls of the source. No cut-off for these calls is given here.
Tests used:
[1] = Cell cycle arrest in human BCC cells assessed as accumulation at sub G1 phase at 4 uM incubated for 4 hrs followed by 1 J/cm'2 UV irradiation measured after 24 hrs […]; assay type: functional
Method in brief: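 BCC cells (ATCC; RPMI1640, 10% FCS) exposed 4 h to agent, rinsed, irradiated in PBS with UVA (365 nm peak, 0.75 mW/cm²) at 1 J/cm². After 24 h, cells were fixed in 50% cold ethanol at −20 °C, treated with 100 µg/mL RNase A for 20 min at 37 °C, and stained with 50 µg/mL PI. 10,000 events were read by flow cytometry; the sub-G1 fraction was counted as apoptotic.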

[2] = Phototoxicity against human BCC cells assessed as cell viability at 4 uM incubated for 4 hrs followed by 1 J/cm'2 UV irradiation measured after 24 hrs by MTT assay; assay type: functional; conditions: light or radiation study, read-out: Activity
Method in brief: (§1)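 MTT assay: BCC cells were seeded at 2500/well and attached overnight. Cells were incubated 4 h with drug in triplicate, rinsed, irradiated in PBS with 365 nm UVA (0.25, 0.5 or 1 J/cm²), then returned to medium. After 24 h, MTT was added for 2 h at 37 °C, formazan was dissolved in DMSO, and absorbance was read at 540 nm relative to untreated controls.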

[3] = Phototoxicity against human BCC cells assessed as cell viability at 4 uM incubated for 4 hrs followed by 0.25 J/cm'2 UV irradiation measured after 24 hrs by MTT assay; assay type: functional; conditions: light or radiation study, read-out: Activity; method in brief: as §1
[4] = Phototoxicity against human BCC cells assessed as cell viability at 4 uM incubated for 4 hrs followed by 0.5 J/cm'2 UV irradiation measured after 24 hrs by MTT assay; assay type: functional; conditions: light or radiation study, read-out: Activity; method in brief: as §1
[5] = Induction of apoptosis in human BCC cells assessed as caspase3 activation at 4 uM incubated for 4 hrs followed by 1 J/cm'2 UV irradiation measured after 24 hrs […]; assay type: functional; conditions: in the assay text read “2 uM” for “4 uM”
Method in brief: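 Caspase-3 was measured in BCC cells 24 h after 4 h drug exposure and 1 J/cm² UVA (365 nm) given in PBS. Pellets were lysed in cold buffer (25 µL per 10⁶ cells), spun at 12,000 rpm for 10 min at 4 °C, and the supernatant assayed colorimetrically by pNA release at 405 nm. Results are mean SD.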

[6] = tested on: BCC; assay: Induction of apoptosis in human BCC cells assessed as increase in intracellular H2O2 level at 4 uM incubated for 4 hrs followed by 1 J/cm'2 UV irradiation […]; assay type: functional, cell-based
Method in brief: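 ROS was measured in BCC cells given 0–4 µM drug, with or without catalase (800 U/mL) pretreatment, and then irradiated with UVA. Immediately after irradiation, DCFH-DA (10 µM) was added for 30 min at 37 °C. DCF fluorescence was read by flow cytometry on FL-1.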

[7] = tested on: BCC; assay: Induction of apoptosis in human BCC cells assessed as decrease in mitochondrial potential at 2 uM incubated for 4 hrs followed by 1 J/cm'2 UV irradiation measured after 24 hrs; assay type: functional, cell-based
Method in brief: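 BCC dishes grown 24 h were pretreated 4 h at 0, 2 or 4 µM and given 1 J/cm² UVA, then trypsinized. Cells were stained 30 min at room temperature with DiOC₆ (100 nM/mL), washed, and read immediately by flow cytometry (FL-1, 530/30 nm). The percentage of cells with reduced Δψmt was scored from 10,000 cells. Three independent experiments were run.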

[8] = Induction of apoptosis in human BCC cells assessed as decrease in intracellular ATP level at 2 uM incubated for 4 hrs followed by 1 J/cm'2 UV irradiation […]; assay type: functional; set-up: scale not given: the % may be the effect or the level left
[9] = Induction of apoptosis in human BCC cells assessed as decrease in intracellular ATP level at 4 uM incubated for 4 hrs followed by 1 J/cm'2 UV irradiation […]; assay type: functional; set-up: scale not given: the % may be the effect or the level left
[10] = biological target: c-Jun N-terminal kinase, JNK (Homo sapiens) (UniProt P45983+P53779+P45984); assay: Inhibition of JNK phosphorylation in human BCC cells at 4 uM incubated for 4 hrs followed by 1 J/cm'2 UV irradiation; assay type: cell-based
Method in brief: (§2)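 BCC cells were exposed to drug with UVA irradiation. Blots were blocked in 5% milk/PBS-T and probed for total and phospho-ERK, p38 and JNK. HRP secondaries and chemiluminescence were used; bands were quantified by densitometric scanning.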

[11] = tested on: BCC; assay: Inhibition of MAPK phosphorylation in human BCC cells at 4 uM incubated for 4 hrs followed by 1 J/cm'2 UV irradiation; assay type: cell-based; method in brief: as §2
[12] = tested on: BCC; assay: Induction of ERK phosphorylation in human BCC cells at 4 uM incubated for 4 hrs followed by 1 J/cm'2 UV irradiation
[13] = Induction of apoptosis in human BCC cells assessed as caspase3 activation at 4 uM incubated for 4 hrs followed by 1 J/cm'2 UV irradiation measured after 24 hrs […]

**Q.** With `Cc1cc(-c2nc3ccccc3s2)ccc1N` as the compound, how does the Activity [1] read?
**A.** 13.6%

**Q.** With `Cc1cc(-c2nc3ccc(C(F)(F)F)cc3s2)ccc1N` as the compound, how does the Activity [1] read?
**A.** 6.4%

**Q.** For `Cc1ccc2nc(-c3ccc(N)cc3)sc2c1`, which Activity [1] is on record?
**A.** 13.4%

**Q.** Which Activity [1] does the source give for `Nc1ccc(-c2nc3ccccc3s2)cc1` here?
**A.** 6.5%

**Q.** With `COc1ccc2nc(-c3ccc(N)c(C)c3)sc2c1` as the compound, how does the Activity [1] read?
**A.** 14.8%

**Q.** With `COc1ccc2nc(-c3ccc(N)cc3)sc2c1` as the compound, how does the Activity [1] read?
**A.** 6.5%

**Q.** For `Nc1ccc(-c2nc3ccc(C(F)(F)F)cc3s2)cc1`, which viability at 4 µM [2] is on record?
**A.** 45%

**Q.** What about the viability at 4 µM [3] of the same compound?
**A.** 71%

**Q.** And the viability at 4 µM [4]?
**A.** 65%

**Q.** What about the Activity [1] of the same compound?
**A.** 35.4%

**Q.** What about the Activity [5] of the same compound?
**A.** 19.5%

**Q.** And the Activity [6]?
**A.** Active

**Q.** And the Activity [7]?
**A.** Active

**Q.** And the Activity [8]?
**A.** 30%

**Q.** What about the Activity [9] of the same compound?
**A.** 45%

**Q.** And the Activity [10]?
**A.** inactive

**Q.** And the Activity [11]?
**A.** inactive

**Q.** And the Activity [12]?
**A.** Active

**Q.** And the Activity [13]?
**A.** 27.5%

**Q.** For `CCc1ccc2nc(-c3ccc(N)cc3)sc2c1`, which Activity [1] is on record?
**A.** 29.2%

**Q.** Which Activity [1] does the source give for `COc1cccc2nc(-c3ccc(N)cc3)sc12` here?
**A.** 24.4%

**Q.** With `CCc1ccc2nc(-c3ccc(N)c(C)c3)sc2c1` as the compound, how does the Activity [1] read?
**A.** 13.8%

From ChEMBL document CHEMBL1212863, “Synthesis, and biological evaluation of 2-(4-aminophenyl)benzothiazole derivatives as photosensitizing agents” (2010)
